Legend:
[1] = target: aequorin (AEQ), cysteine-free mutant (Aequorea victoria, UniProt P07164, C152S/C159S/C187S); test: AEQ bioluminescence inhibition assay; format: biochemical; settings: for effect on bioluminescence emission of AEQ: 5.0 × 10^–10 M coelenterazine, 2 h incubation; for expected suitability for the inhibition assay: speculated, compounds not available, test planned
[2] = tested on: aequorin (AEQ); test: AEQ bioluminescence inhibition assay in spiked human serum; format: biochemical, Aequorea victoria
Outline: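 Cysteine-free apoaequorin was expressed in E. coli, secreted, and purified by DEAE and butyl HIC to >95% purity. Human serum was spiked with test compound standards in DMSO (90 μL serum + 10 μL standard). 20 μL of this was added to 80 μL 1.21 × 10−7 M apoAEQ in Buffer A with 5.0 × 10−10 M final coelenterazine, in triplicate, held 2 h at 4 °C. Ca2+/Tris pH 7.5 injection triggered light, collected for 6 s.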

[3] = tested on: aequorin (AEQ); test: AEQ bioluminescence inhibition assay in spiked tap water; format: biochemical, Aequorea victoria
Outline: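 Tap water was spiked with test compound standards prepared in DMSO. Same conditions as the buffer assay: 20 μL sample into 80 μL 1.21 × 10−7 M apoAEQ (30 mM Tris/HCl pH 7.5, 2 mM EDTA), 5.0 × 10−10 M final coelenterazine, triplicates, 2 h at 4 °C. Light was triggered with 100 μL 100 mM Tris/HCl pH 7.5, 100 mM CaCl2 and read for 6 s.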

[4] = tested on: aequorin (AEQ); test: Effect of OH-PCB on AEQ; format: biochemical, Aequorea victoria; settings: initial experiments with apoaequorin and coelenterazine
Outline: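 ApoAEQ stock was diluted to 1.21 × 10−7 M in 30 mM Tris/HCl pH 7.5, 2 mM EDTA and charged with three-fold molar excess coelenterazine, 4 °C, 18 h. Aequorin was then mixed with test compound in DMSO at 10% or 20% v/v, with DMSO-only and buffer controls. A 10 μL portion was triggered with 50 μL 100 mM Tris/HCl pH 7.5, 100 mM CaCl2 and read on a tube luminometer.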

[5] = tested on: aequorin (AEQ); test: Selectivity studies of the AEQ inhibition assay; format: biochemical, Aequorea victoria; settings: 1.0 × 10^−4 M compound, 5.0 × 10^−10 M coelenterazine
Outline: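 Selectivity used the optimized inhibition format with various organic compounds dissolved in DMSO. 1.21 × 10−7 M apoAEQ was incubated with 1.0 × 10−4 M compound and 5.0 × 10−10 M coelenterazine, 2 h at 4 °C. Light was triggered by Ca2+ (100 mM CaCl2, 100 mM Tris/HCl pH 7.5) and collected for 6 s. Values are the mean of three measurements ± 1 standard deviation.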

[6] = cited from earlier work
[7] = fetal rat plasma and brain; cited from earlier work
[8] = target: apoaequorin (apoAEQ) (Aequorea victoria, UniProt P07164, C152S/C159S/C187S); test: Coelenterazine dose-response curve - EC50 determination; format: biochemical
apoaequorin (apoAEQ), sequence (P07164 8-196 C152S/C159S/C187S): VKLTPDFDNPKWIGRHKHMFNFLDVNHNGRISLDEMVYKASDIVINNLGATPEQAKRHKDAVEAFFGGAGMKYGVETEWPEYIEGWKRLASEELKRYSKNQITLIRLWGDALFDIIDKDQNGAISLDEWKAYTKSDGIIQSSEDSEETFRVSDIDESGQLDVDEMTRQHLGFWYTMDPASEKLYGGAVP

aequorin (AEQ), cysteine-free mutant, sequence (P07164 8-196 C152S/C159S/C187S): as above

With `Oc1ccccc1-c1cc(Cl)c(Cl)c(Cl)c1Cl` [2 hydroxy-2',3',4',5'-tetrachlorobiphenyl] the IC50 [1] was 1.33 µM.

In the case of `Oc1cccc(-c2cc(Cl)ccc2Cl)c1O` [2,3-dihydroxy-2',5'-dichlorobiphenyl], the IC50 [1] is reported as 1380 µM.

With `Oc1cccc(-c2ccc(Cl)c(Cl)c2)c1O` [2,3-dihydroxy-3',4'-dichlorobiphenyl] the IC50 [1] was 550 µM.

For `Oc1ccc(Cl)cc1-c1cc(Cl)c(Cl)c(Cl)c1Cl` [2-hydroxy-2',3',4',5,5'-pentachlorobiphenyl], the “detection limit in serum” value [2] was 5.02 µM, the IC50 [1] was 0.097 µM and the detection limit ([1]; 5.0 × 10^−10 M coelenterazine, buffer) was 33 nM. The “detection limit in buffer containing HSA” value ([1]; buffer containing HSA (data not shown)) was 3.45 µM, the “detection limit in tap water” value [3] was 132 nM and the “decrease of AEQ bioluminescence activity” value [4] was 99%.

`Oc1c(Cl)ccc(Cl)c1-c1cc(Cl)c(Cl)cc1Cl` [2-hydroxy-2',3,4',5',6-pentachlorobiphenyl] showed an IC50 [1] of 0.028 µM and a detection limit ([1]; best detection limit of the assay (abstract)) of 11 nM.

With `Oc1ccccc1-c1c(Cl)cc(Cl)cc1Cl` [2-hydroxy-2',4',6'-trichlorobiphenyl] the IC50 [1] was 155 µM.

In the case of `Oc1ccc(-c2ccc(Cl)c(Cl)c2)cc1O` [3,4-dihydroxy-3',4'-dichlorobiphenyl], the IC50 [1] is reported as over 2000 µM and the “effect on bioluminescence emission of AEQ” value (“effect … of AEQ” for short) [1] is reported as “did not produce a decrease in the bioluminescence emission of AEQ”.

For `O=C(O)c1cccc(Cl)c1` [3-chloro-benzoic acid], the “effect on bioluminescence generated by AEQ” value (from here on “effect … by AEQ”) [5] was “do not decrease the bioluminescence”.

In the case of `Oc1cccc(-c2ccc(Cl)cc2)c1` [3-hydroxy-4'-chlorobiphenyl], the IC50 [1] is reported as over 2000 µM and the “effect … of AEQ” value [1] is reported as “did not produce a decrease in the bioluminescence emission of AEQ”.

In the case of `Oc1ccc(-c2cc(Cl)c(Cl)c(Cl)c2Cl)cc1Cl` [4-hydroxy-2',3,3',4',5'-pentachlorobiphenyl], the IC50 [1] is reported as 2.28 µM and the “effect … of AEQ” value [1] is reported as “greatly inhibited aequorin bioluminescence”.

In the case of `Oc1c(Cl)cc(-c2ccc(Cl)cc2Cl)cc1Cl` [4-hydroxy-2',3,4',5-tetrachlorobiphenyl], the IC50 [1] is reported as 17.5 µM.

For `Oc1c(Cl)cc(-c2ccccc2Cl)cc1Cl` [4-hydroxy-2',3,5-trichlorobiphenyl], the IC50 [1] was 290 µM.

Compound `Oc1ccc(-c2c(Cl)cc(Cl)cc2Cl)cc1` [4-hydroxy-2',4',6'-trichlorobiphenyl] has an IC50 [1] of 15.4 µM.

In the case of `Oc1ccc(-c2cc(Cl)ccc2Cl)cc1` [4-hydroxy-2',5'-dichlorobiphenyl], the IC50 [1] is reported as 138 µM.

In the case of `Oc1ccc(-c2c(Cl)c(Cl)cc(Cl)c2Cl)c(Cl)c1` [4-hydroxy-2,2',3',5',6'-pentachlorobiphenyl], the IC50 [1] is reported as 9.77 µM and the “effect … of AEQ” value [1] is reported as “greatly inhibited aequorin bioluminescence”.

In the case of `Oc1c(Cl)cc(-c2cc(Cl)c(Cl)cc2Cl)c(Cl)c1Cl` [4-hydroxy-2,2',3,4',5,5'-hexachlorobiphenyl], the “expected suitability for the inhibition assay” value [1] is listed as “would be suitable for this inhibition assay” and the “estrogenic activity” value [6] is listed as “anti-estrogenic”.

For `Oc1c(Cl)cc(-c2ccc(Cl)c(Cl)c2)c(Cl)c1Cl` [4-hydroxy-2,3,3',4',5-pentachlorobiphenyl], the “levels of thyroxine after exposure” value [7] is listed as “lower levels of thyroxine”, the “expected suitability for the inhibition assay” value [1] is listed as “would be suitable for this inhibition assay” and the “estrogenic activity” value [6] is listed as “weakly estrogenic”.

With `Oc1c(Cl)cc(-c2ccc(Cl)c(Cl)c2)cc1Cl` [4-hydroxy-3,3',4',5-tetrachlorobiphenyl] the IC50 [1] was 130 µM and the “effect … of AEQ” value [1] was “only a small alteration of the bioluminescence signal”.

In the case of `NC12CC3CC(CC(C3)C1)C2` [amantadine], the “effect … by AEQ” value [5] is reported as “do not decrease the bioluminescence”.

For `Oc1ccc(Cc2nc3c(Cc4ccccc4)nc(-c4ccc(O)cc4)cn3c2O)cc1` [coelenterazine], the EC50 [8] was 0.0618 µM.

In the case of `CN1CCC[C@H]1c1cccnc1` [nicotine], the “effect … by AEQ” value [5] is reported as “do not decrease the bioluminescence”.

From PMC4127403 (Analytical chemistry, 2012)
